# Source: PubChem BioAssay AID449757 (Broad Institute, 2010)
# Active and inactive are the calls of the source.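 The calls were made as follows: active = compounds whose fitted caspase activation midpoint falls no more than tenfold above the top tested dose; inconclusive = flat fit with activity between 30 and 70 percent, or failed fit; inactive = the rest.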
# Tested on: MEF Flag-A1-IRES-BIM, caspase-Glo luminescence, 3 h
# Assay: Caspase-Glo signal, Flag-A1-IRES-BIM MEF cells – cell-based, alternate construct, luminescence, A1 (Bcl2A1) inhibitor project, dose response (AID 449757)
# Procedure, shortened: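 Test system: Flag-A1-IRES-BIM-primed MEF cells. Technique: luminescent caspase activity measurement with CaspaseGlo reagent. Dosing: 100 nL compound added per well by pin transfer. Times: 3-h compound at 37 °C, 30-min cooling, 1-h reagent at RT. Buffer or medium: RPMI-1640 growth medium with 10% FBS.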
row,SMILES,AC50
1,CCC(Sc1nc2cc3c(cc2c(=O)n1Cc1ccco1)OCO3)C(=O)Nc1cccc(OC)c1 (centres undefined),> 35 µM (inactive)
2,CCOC(=O)c1c(C)oc2c1c(CN1CCN(C(=O)OCC)CC1)c(O)c1ccccc12,7.15 µM
3,COC(=O)CSc1nc(N)c2c3c(sc2n1)C(c1ccccc1)SC(c1ccccc1)C3 (centres undefined),> 35 µM (inactive)
4,COc1ccc(Cn2c(SCc3ccc(C)cc3)nc3cc(OC)c(OC)cc3c2=N)cc1Cl,> 35 µM (inactive)
5,COc1ccccc1-c1cn[nH]c1-c1ccc(OCc2ccccc2)cc1O,> 35 µM (inactive)
6,O=C(c1ccc(COc2ccc3ccccc3c2)o1)N1N=C(C(F)F)CC1(O)C(F)F (centres undefined),> 35 µM (inactive)
7,Cc1ccc(C)c(S(=O)(=O)NCC(=O)Nc2sc3c(c2C(N)=O)CCC(C)C3)c1 (centres undefined),> 35 µM (inactive)
8,COc1ccc(OC[C@@H](O)CNC(=O)c2cccc3c2C(=O)c2ccc(-c4ccc(F)cc4OCc4ccccc4)cc2S3(=O)=O)cc1,> 35 µM (inactive)
9,Cc1ccc(C=C2C(Cl)=C(Cl)C(Cl)=C2Cl)cc1,4.67 µM
10,COc1cc(-c2cc(-c3ccccc3)nc(SCC(=O)Nc3nccs3)c2C#N)cc(OC)c1OC,> 35 µM (inactive)
11,CCCc1ccc(OCc2ccc(C(=O)N/N=C/c3cccc([N+](=O)[O-])c3)o2)c(OC)c1,6.57 µM
12,CN(c1ccccc1)c1ccc(/C=C/[N+](=O)[O-])cc1,10.2 µM
13,O=C(CN(c1ccc(Br)cc1)S(=O)(=O)c1ccc(Cl)c([N+](=O)[O-])c1)NCCc1ccccc1,> 35 µM (inactive)
14,CCOC(=O)/C(=C\c1ccc([N+](=O)[O-])cc1)C(=O)c1cc(C(C)=O)c(Nc2ccccc2)s1,1.81 µM
15,O=C(Nc1ccc([N+](=O)[O-])cc1)C(Cc1ccccc1)N1C(=O)c2cccc3cccc(c23)C1=O (centres undefined),> 35 µM (inactive)
16,COc1cc(/C=C/[N+](=O)[O-])ccc1OC(=O)c1cccnc1,9.63 µM
17,COc1ccccc1CCNC(C)CCc1ccc(O)cc1 (centres undefined),> 35 µM (inactive)
18,CCc1nn(-c2cc(Oc3cccc4ccccc34)nc(-c3ccccc3)n2)c(N)c1C#N,> 35 µM (inactive)
19,CCc1nnc(NC(=O)CSc2nc(-c3ccccc3)cc(-c3ccc(F)cc3)c2C#N)s1,33.1 µM
20,COc1ccc(NC(=O)c2cccc3c2C(=O)c2ccc(-c4ccc(F)cc4OCc4ccccc4)cc2S3(=O)=O)cc1,> 35 µM (inactive)
21,COc1ccc(C(=O)/C=C/C(=O)N(CC(=O)NC2CCCCC2)Cc2cccs2)c(O)c1,24.5 µM
22,CCc1ccc(NC(=O)c2nc(S(=O)(=O)Cc3ccccc3)ncc2Cl)cc1,> 35 µM (inactive)

row,SMILES,AC50
1,COc1ccc(S(=O)(=O)N2CC(O)CC2C(=O)OCC(=O)Nc2ccc(Cl)cn2)cc1 (centres undefined),> 35 µM (inactive)
2,CCOC(=O)/C=c1\s/c(=C\c2ccc(C(=O)OC)cc2)c(=O)n1CC(=O)Nc1ccccc1,> 35 µM (inactive)
3,CCn1c(SCC(=O)c2ccccc2)nnc1-c1cc2cc(Br)ccc2o1,> 35 µM (inactive)
4,COc1ccc(C2Nc3ccc4ccccc4c3-c3c2c(=O)oc2ccccc32)cc1 (centres undefined),14.9 µM
5,O=C(Oc1cccc(/C=N/Nc2nc(Nc3ccccc3)nc(N3CCOCC3)n2)c1)c1ccco1,> 35 µM (inactive)
6,CCCCCCCC/C=C\CCCCCCCC(=O)NCCc1ccc(O)c(O)c1,11.6 µM
7,COc1ccc(NC(=O)C(=O)N/N=C\c2ccc(CNC(=O)C(=O)Nc3ccc(C)c(C)c3)o2)c(OC)c1,26.1 µM
8,Cc1ccc(C(=O)COC(=O)c2ccc3c(c2)C(=O)N(c2cccc4ncccc24)C3=O)cc1,36.1 µM
9,COc1cc2cnc(-c3ccccc3)c(-c3cccc(C(F)(F)F)c3)c2cc1OC,> 35 µM (inactive)
10,CC(=O)Nc1ccc(NC(=O)C(C)OC(=O)/C=C/c2cn(-c3ccccc3)nc2-c2cccnc2)cc1 (centres undefined),27.5 µM
11,COC(=O)[C@@]1(C)CC[C@]2(C)CC[C@@]3(C)C(=CC(=O)C4[C@@]5(C)CC[C@H](O)C(C)(C)[C@@H]5CC[C@]43C)[C@H]2C1 (some centres undefined),> 35 µM (inactive)
12,O=C(NCc1ccccc1Br)c1cccc2c1C(=O)c1ccc(-c3ccc(OC(F)(F)F)cc3)cc1S2(=O)=O,> 35 µM (inactive)
13,CC(C)(C)c1ccc2c(c1)OC(C(=O)N/N=C\c1ccc[nH]1)CO2 (centres undefined),> 35 µM (inactive)
14,COc1cc(NC(=O)c2ccccc2)c(OC)cc1NC(=O)Cc1ccc(Br)cc1,> 35 µM (inactive)
15,Cc1occc1-c1nnc(SCC(=O)NCCc2ccccc2)n1Cc1ccccc1,> 35 µM (inactive)
16,Cc1ccc(NC(=O)c2cc(N3C(=O)C=CC3=O)ccc2N2CCOCC2)cc1Cl,15.8 µM
17,O=C(COc1ccc(/C=N/NC(=O)c2cc3ccccc3o2)cc1Cl)Nc1ccccc1,9.15 µM
18,CCOc1ccc(NCc2cccn2-c2nnc(N3CCC(C(=O)NCCCN4CC(C)CC(C)C4)CC3)s2)cc1 (centres undefined),> 35 µM (inactive)
19,CC(C)CCN(C(=O)Cc1ccc(Cl)c(Cl)c1)c1c(N)n(Cc2ccccc2)c(=O)[nH]c1=O,16.9 µM
20,Cc1ccc(C)c(NC(=S)NC(NC(=O)Cc2cccc3ccccc23)C(Cl)(Cl)Cl)c1 (centres undefined),13.2 µM
21,Cc1nn(Cc2ccc(Cl)cc2Cl)c(C)c1NC(=O)Cn1nc([N+](=O)[O-])c(Cl)c1C,> 35 µM (inactive)
22,CC(=O)Nc1ncnc2c1c(-c1ccc(Cl)cc1)nn2C(C)(C)C,> 35 µM (inactive)
